# How the values were obtained:
# [1] = molecular target: T1, Retinoic acid receptor RXR-alpha (Homo sapiens, UniProt P19793); assay: Inhibition of [3H]9-cis-retinoic acid binding to human retinoid X receptor alpha ligand-binding domain expressed in Escherichia coli
# T1 sequence (P19793 whole entry): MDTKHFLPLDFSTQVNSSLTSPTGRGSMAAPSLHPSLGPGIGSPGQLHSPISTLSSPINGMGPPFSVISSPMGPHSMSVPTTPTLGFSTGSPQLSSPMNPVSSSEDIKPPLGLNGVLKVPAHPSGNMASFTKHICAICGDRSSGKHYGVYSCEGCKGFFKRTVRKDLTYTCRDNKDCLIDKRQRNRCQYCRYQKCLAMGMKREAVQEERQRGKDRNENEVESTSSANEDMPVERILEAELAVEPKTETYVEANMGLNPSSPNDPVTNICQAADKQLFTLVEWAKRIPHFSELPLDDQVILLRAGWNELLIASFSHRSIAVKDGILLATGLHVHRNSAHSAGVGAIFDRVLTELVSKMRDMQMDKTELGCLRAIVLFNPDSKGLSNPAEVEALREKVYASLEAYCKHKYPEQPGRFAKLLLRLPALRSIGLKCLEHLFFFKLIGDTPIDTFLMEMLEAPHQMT
# [2] = molecular target: T2, Retinoic acid receptor RXR-alpha (Homo sapiens) (UniProt P19793); assay: Antagonism of retinoid X receptor alpha activity induced by retinoic acid […] at 10e-5 M; type: functional
# T2 sequence (whole entry): T1 sequence (P19793 whole entry)
# Outline: (§1)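 CV-1 cells in DMEM/10% FCS, cotransfected by calcium precipitation with RXRα vector (20 µg), CRBP-II-tk-CAT reporter (200 µg) and β-gal vector. At 20 h, medium changed to 5% charcoal-stripped FCS. Cells treated 24 h with 1 × 10^-7 M 9-cis-RA ± test agent. CAT activity normalized to β-gal, expressed relative to 9-cis-RA alone as 100%.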
# [3] = molecular target: T3, Retinoic acid receptor gamma (Homo sapiens) (UniProt P13631); assay: Antagonism of retinoic acid receptor gamma activity induced by retinoic acid at 10e-6 M; type: functional
# T3 sequence (whole entry): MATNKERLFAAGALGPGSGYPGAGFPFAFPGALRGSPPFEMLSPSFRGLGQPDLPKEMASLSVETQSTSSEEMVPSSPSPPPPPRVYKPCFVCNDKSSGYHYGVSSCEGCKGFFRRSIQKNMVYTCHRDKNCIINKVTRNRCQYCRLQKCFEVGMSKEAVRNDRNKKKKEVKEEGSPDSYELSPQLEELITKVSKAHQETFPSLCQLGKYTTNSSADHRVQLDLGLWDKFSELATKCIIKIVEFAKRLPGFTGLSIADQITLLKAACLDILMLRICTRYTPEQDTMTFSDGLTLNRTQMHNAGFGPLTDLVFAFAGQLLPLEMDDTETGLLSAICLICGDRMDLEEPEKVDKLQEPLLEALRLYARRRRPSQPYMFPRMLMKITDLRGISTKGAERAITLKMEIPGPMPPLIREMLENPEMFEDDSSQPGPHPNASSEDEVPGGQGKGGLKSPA
# Outline: (§2)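 CV-1 cells kept in DMEM with 10% FCS and seeded 16-24 h before calcium precipitation cotransfection: RARα, β or γ vector (100 µg) with (TREpal)2-tk-CAT or CRBP-I-tk-CAT reporter (200 µg), plus β-gal vector. At 20 h, medium switched to 5% charcoal-stripped FCS. Cells got 1 × 10^-7 M trans-RA ± test agent for 24 h. CAT normalized to β-gal, as % of trans-RA alone.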
# [4] = molecular target: T2, Retinoic acid receptor RXR-alpha (Homo sapiens); assay: Antagonism of retinoid X receptor alpha activity induced by retinoic acid […] at 10e-6 M; type: functional; outline: as §1
# [5] = molecular target: T3, Retinoic acid receptor gamma (Homo sapiens); assay: Antagonism of retinoic acid receptor gamma activity induced by retinoic acid at 10e-7 M; type: functional; outline: as §2
# [6] = molecular target: T4, Retinoic acid receptor beta (Homo sapiens) (UniProt P10826); assay: Antagonism of retinoic acid receptor beta activity induced by retinoic acid at 10e-5 M; type: functional; outline: as §2
# T4 sequence (whole entry): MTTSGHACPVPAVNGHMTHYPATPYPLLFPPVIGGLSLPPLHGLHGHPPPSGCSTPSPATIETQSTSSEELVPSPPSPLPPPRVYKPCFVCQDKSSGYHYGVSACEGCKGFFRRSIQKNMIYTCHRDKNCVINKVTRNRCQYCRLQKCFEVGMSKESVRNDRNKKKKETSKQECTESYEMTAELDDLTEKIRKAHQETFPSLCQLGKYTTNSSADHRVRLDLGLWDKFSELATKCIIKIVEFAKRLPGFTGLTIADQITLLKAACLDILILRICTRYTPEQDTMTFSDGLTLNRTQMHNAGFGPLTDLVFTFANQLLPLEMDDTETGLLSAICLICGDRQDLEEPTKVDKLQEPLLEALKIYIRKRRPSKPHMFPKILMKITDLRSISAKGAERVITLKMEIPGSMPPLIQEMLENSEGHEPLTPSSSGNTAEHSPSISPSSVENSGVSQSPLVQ
# [7] = molecular target: T3, Retinoic acid receptor gamma (Homo sapiens); assay: Antagonism of retinoic acid receptor gamma activity induced by retinoic acid at 10e-5 M; type: functional; outline: as §2
# [8] = molecular target: T2, Retinoic acid receptor RXR-alpha (Homo sapiens); assay: Antagonism of retinoid X receptor alpha activity induced by retinoic acid […] at 10e-7 M; type: functional; outline: as §1
# [9] = molecular target: T4, Retinoic acid receptor beta (Homo sapiens); assay: Antagonism of retinoic acid receptor beta activity induced by retinoic acid at 10e-6 M; type: functional; outline: as §2
# [10] = molecular target: T5, Retinoic acid receptor alpha (Homo sapiens) (UniProt P10276); assay: Antagonism of retinoic acid receptor alpha activity induced by retinoic acid at 10e-5 M; type: functional; outline: as §2
# T5 sequence (whole entry): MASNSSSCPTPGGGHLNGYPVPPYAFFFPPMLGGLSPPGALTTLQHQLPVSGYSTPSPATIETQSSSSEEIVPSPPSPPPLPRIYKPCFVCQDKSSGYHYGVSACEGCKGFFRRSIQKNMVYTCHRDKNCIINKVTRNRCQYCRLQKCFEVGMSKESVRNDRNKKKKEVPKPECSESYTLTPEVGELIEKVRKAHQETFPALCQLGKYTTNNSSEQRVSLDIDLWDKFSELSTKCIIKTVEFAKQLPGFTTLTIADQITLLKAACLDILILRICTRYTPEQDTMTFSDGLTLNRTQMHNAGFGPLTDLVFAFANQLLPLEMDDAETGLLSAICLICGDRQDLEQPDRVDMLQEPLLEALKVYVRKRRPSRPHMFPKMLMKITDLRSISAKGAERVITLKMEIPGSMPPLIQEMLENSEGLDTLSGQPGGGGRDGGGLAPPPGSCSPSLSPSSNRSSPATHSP
# [11] = molecular target: T4, Retinoic acid receptor beta (Homo sapiens); assay: Antagonism of retinoic acid receptor beta activity induced by retinoic acid at 10e-7 M; type: functional; outline: as §2
# [12] = molecular target: T5, Retinoic acid receptor alpha (Homo sapiens); assay: Antagonism of retinoic acid receptor alpha activity induced by retinoic acid at 10e-6 M; type: functional; outline: as §2
# [13] = molecular target: T5, Retinoic acid receptor alpha (Homo sapiens); assay: Antagonism of retinoic acid receptor alpha activity induced by retinoic acid at 10e-7 M; type: functional; outline: as §2
smiles,measurement,setting,value
CCCOc1cc2c(cc1C(=C1CC1)c1ccc(C(=O)O)cc1)C(C)(C)CCC2(C)C,IC50,[1],120 nM
CCCCOc1cc2c(cc1C(=C1CC1)c1ccc(C(=O)O)cc1)C(C)(C)CCC2(C)C,IC50,[1],270 nM
CCCCOc1cc2c(cc1C(=C1CC1)c1ccc(C(=O)O)cn1)C(C)(C)CCC2(C)C,IC50,[1],10 nM
CCCOc1cc2c(cc1C(=C1CC1)c1ccc(C(=O)O)cn1)C(C)(C)CCC2(C)C,IC50,[1],6 nM
Cc1cc2c(cc1C(=C1CC1)c1ccc(C(=O)O)cc1)C(C)(C)CCC2(C)C,IC50,[1],21 nM
CCCCc1cc2c(cc1C(=C1CC1)c1ccc(C(=O)O)cc1)C(C)(C)CCC2(C)C,Relative activation,[2],48%
same,Relative activation,[3],99%
same,Relative activation,[4],88%
same,Relative activation,[5],95%
same,Relative activation,[6],65%
same,Relative activation,[7],91%
same,IC50,[1],500 nM
same,Relative activation,[8],115%
same,Relative activation,[9],88%
same,Relative activation,[10],22%
same,Relative activation,[11],98%
same,Relative activation,[12],45%
same,Relative activation,[13],82%
C=C(c1ccc(C(=O)O)cc1)c1cc2c(cc1CCCC)C(C)(C)CCC2(C)C,Relative activation,[2],150%
same,Relative activation,[3],94%
same,Relative activation,[4],130%
same,Relative activation,[5],89%
same,Relative activation,[6],84%
same,Relative activation,[7],110%
same,Relative activation,[8],114%
same,Relative activation,[9],102%
same,Relative activation,[10],20%
same,Relative activation,[11],94%
same,Relative activation,[12],30%
same,Relative activation,[13],75%

# Source: ChEMBL document CHEMBL1138684, “Determinants of retinoid X receptor transcriptional antagonism” (J Med Chem, 2004)
